Results from different studies.
Compare with care: the assays were run in different laboratories. In brackets after ≈: the same amount, converted by molar mass.
Organism: Lodderomyces parapsilosis
Observed: microbial growth
Method: broth dilution

Structure (SMILES)	strain	time	MIC [µg/mL]
CCCCCN1CCN(CC(O)(Cn2cncn2)c2ccc(F)cc2F)CC1 (stereo not drawn)	ATCC22019	48 h	15.6 (≈ 39.6 µM)
OC(Cn1cncn1)(Cn1cncn1)c1ccc(F)cc1F	ATCC22019	48 h	50 (≈ 163 µM)
OC(Cn1cncn1)(Cn1cncn1)c1ccc(F)cc1F	ATCC22019	–	1 (≈ 3.27 µM)
CCCCNS(=O)(=O)c1ccc(-c2ccc3oc(C(=O)c4cc(O)c(O)c(O)c4)cc3c2)cc1	–	–	8 to 16 (≈ 16.6 to 33.2 µM)
CCCCCN1CCNCC1	ATCC22019	48 h	> 31.3
C[C@@H]1[C@H](O)[C@@H](C)/C=C/C=C/C=C/C=C/C=C/C=C/C=C/[C@H](O[C@@H]2O[C@H](C)[C@@H](O)[C@H](N)[C@@H]2O)C[C@@H]2O[C@](O)(C[C@@H](O)C[C@@H](O)[C@H](O)CC[C@@H](O)C[C@@H](O)CC(=O)O[C@H]1C)C[C@H](O)[C@H]2C(=O)O	–	–	0.5 to 1 (≈ 0.541 to 1.08 µM)
CN1CCN(CC(O)(Cn2cncn2)c2ccc(F)cc2F)CC1 (stereo not drawn)	ATCC22019	48 h	0.975 (≈ 2.89 µM)
C[C@@H]1[C@H](O)[C@@H](C)/C=C/C=C/C=C/C=C/C=C/C=C/C=C/[C@H](O[C@@H]2O[C@H](C)[C@@H](O)[C@H](N)[C@@H]2O)C[C@@H]2O[C@](O)(C[C@@H](O)C[C@@H](O)[C@H](O)CC[C@@H](O)C[C@@H](O)CC(=O)O[C@H]1C)C[C@H](O)[C@H]2C(=O)O	ATCC22019	–	0.5 (≈ 0.541 µM)
O=C1/C(=C/c2cc(O)c(O)c(O)c2)Oc2ccccc21	–	–	8 (≈ 29.6 µM)
